PRMT1 FP inh – blocks human protein arginine methyltransferase 1; recombinant PRMT1, activity-based probe fluorescence polarization; inhibition, % at 2.79 µM; Q99873; 1.3% of 370,000 active;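 active = inhibition above about 21% made by adding two undisclosed values, limit read from the data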
SIAE inh – inhibitors of human sialic acid acetylesterase SIAE; inhibition, % at 9.66 µM; SIAE FP-Rh probe binding, fluorescence polarization; Q9HAT2; 0.69% of 370,000 active; AID 1053197;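 active = inhibition above a cutoff: mean of compounds within the control limits plus 3 SD of those, cut at about 17% in these data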;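 note: 0% = plate median of compound wells and 100% = probe without SIAE protein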
ABHD4 inh – inhibitors of mouse ABHD4; purified mABHD4, FP-Rh probe fluorescence polarization; inhibition, % at 8.92 µM; Q8VD66; AID 720543; 0.54% of 370,000 active;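 active = inhibition exceeding the mean over every tested compound plus 3 SD, cut at about 30% in these data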;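 note: 0% = plate median of compound wells and 100% = S159A mutant with DMSO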
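system = mouse ABHD4 enzyme, wild type | medium = HEPES pH 7.0, NaCl, Pluronic buffer | also added = FP-Rh probe | incubation = Enzyme–compound pre-incubation 45 min, then probe 60 min, both 25 °C | technique = fluorescence polarization, excitation 525 nm, emission 598 nm, BODIPY TMR filters | controls = S159A mutant high control, sample median low control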
TCR-CD3 inh – blocks the human TCR-CD3 interaction. TAMRA-labeled TCR probe fluorescence, biochemical. inhibition, % at 9.4 µM. 0.37% of 360,000 active. AID 651800;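 note: recombinant mutant TCR 2C K166C tagged with TAMRA read by polarization; 0% = receptor in buffer alone and 100% = receptor with positive control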
HTRA1 inh – blocks human HTRA1 serine peptidase; recombinant HTRA1, FP-rhodamine activity-based probe, fluorescence polarization; AID 504803; 0.5% of 340,000 active; inhibition, % at 5.96 µM; in the data active = inhibition above about 36%;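 note: 0% = enzyme with DMSO and 100% = wells lacking enzyme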
Target sequence (Q92743 whole entry, looked up): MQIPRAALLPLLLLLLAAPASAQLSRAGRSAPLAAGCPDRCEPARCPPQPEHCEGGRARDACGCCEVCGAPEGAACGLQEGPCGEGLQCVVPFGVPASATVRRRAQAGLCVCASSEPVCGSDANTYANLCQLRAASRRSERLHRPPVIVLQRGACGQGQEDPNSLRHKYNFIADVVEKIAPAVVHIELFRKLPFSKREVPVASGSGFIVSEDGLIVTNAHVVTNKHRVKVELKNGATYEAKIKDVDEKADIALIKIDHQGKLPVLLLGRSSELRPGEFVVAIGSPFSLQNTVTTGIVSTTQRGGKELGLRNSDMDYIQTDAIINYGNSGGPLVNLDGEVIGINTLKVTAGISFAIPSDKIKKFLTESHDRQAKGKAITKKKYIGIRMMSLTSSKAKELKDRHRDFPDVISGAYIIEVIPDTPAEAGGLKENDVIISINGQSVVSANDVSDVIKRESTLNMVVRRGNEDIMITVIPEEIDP
BSA probe FL – BSA probe counter-screen for TCR-CD3 inhibitors | shares compounds with TCR-CD3 inh | inhibition, % at 9.4 µM | TAMRA-labeled BSA probe fluorescence counterscreen | AID 652035 | 10% of 1,200 active; in the data active = inhibition above about 23%;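 note: 0% = buffer low control and 100% = reference high control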
TCR-CD3 conf – confirmation of human TCR-CD3 interaction inhibitors | shares compounds with TCR-CD3 inh | TAMRA-labeled TCR probe fluorescence binding assay | inhibition, % at 9.4 µM | 48% of 1,200 active
* hit, by the source's call; x = no result shown. Shown are actives, neighbours in structure and some others; about 2.7% of the full set was active somewhere. Cut-off read from the data, not from the text of the source, unless noted: active = inhibition above about 19%; inactive = the rest.

SMILES | PRMT1 FP inh | SIAE inh | ABHD4 inh | TCR-CD3 inh | HTRA1 inh | BSA probe FL | TCR-CD3 conf
COc1ccc(CN2C(=O)c3ccccc3C2c2nnnn2-c2ccc3c(c2)OCCO3)cc1OC (centres undefined) | 1.2 | -2.4 | 3.0 | -3.2 | x | x | x
O=C(Cc1ccccc1)N/N=C/c1cc(Br)cc(Br)c1O | 4.6 | 13.8 | 6.8 | 23.0* | 20.2 | -7.2 | 24.8*
O=C(C=Cc1ccccc1Cl)c1ccccc1 | 1.4 | -6.3 | 0.4 | 4.5 | -7.9 | x | x
Cc1cc(C)cc(NC(=O)CCc2c(C)nn(-c3ccc(N4CCOCC4)nn3)c2C)c1 | -4.8 | -4.4 | -3.0 | 2.0 | -1.0 | x | x
O=C(O)c1ccc(/C=N/O)cc1 | -1.4 | 2.5 | 1.4 | 19.3* | 3.6 | 1.0 | 1.3
CN(C)c1ccc(N(C)C)c(C(O)(c2ccccc2)c2ccccc2)c1 | -4.8 | 12.2 | -3.0 | -0.8 | x | x | x
CCN(CC(=O)Nc1ccc(NC(C)=O)cc1)C(=O)CSCc1c(C)noc1C | 2.4 | 3.6 | 0.6 | -3.9 | -0.6 | x | x
COC(=O)c1cc2c(c3c4ccccc4n(S(=O)(=O)c4ccccc4)c13)C(=O)N(Cc1ccco1)C2 | 5.7 | -6.1 | -3.7 | 2.5 | x | x | x
CC(C)(Sc1cc(C(C)(C)C)c(O)c(C(C)(C)C)c1)Sc1cc(C(C)(C)C)c(O)c(C(C)(C)C)c1 | -5.8 | 3.5 | -9.3 | -0.5 | -13.8 | x | x
CC(C)[C@H](NC(=O)c1ccco1)C(=O)OCC(=O)c1ccc2c(c1)NC(=O)CO2 | 1.5 | 0.6 | -0.1 | 118.1* | -5.5 | 1.5 | 3.2
Cc1cc([N+](=O)[O-])cc(/C=N\NC(=O)C2COc3ccccc3O2)c1O (centres undefined) | -2.3 | 2.3 | 3.8 | 31.3* | 10.4 | -1.4 | 29.2*
C=CCN1C(=O)c2ccc(C(=O)N3CCN(S(=O)(=O)c4cccc(Cl)c4)CC3)cc2C1=O | 1.4 | -5.3 | 7.3 | 2.4 | -0.7 | x | x
O=C(CN1C(=O)c2ccccc2S1(=O)=O)NC1CCCC1 | 3.0 | 3.6 | 2.9 | 21.9* | 4.8 | -1.2 | 1.7
CN(C)c1ccc(N=Nc2ccc3ncccc3c2)cc1 | 14.8 | -1.0 | 7.0 | 3.7 | 12.8 | x | x
COc1cc(/C=N/NC(=O)c2cccc([N+](=O)[O-])c2)ccc1OCc1ccc(C)cc1 | -0.9 | -2.3 | -5.3 | -2.5 | -5.0 | x | x
O=C(CSc1ccccc1)Nc1ccccc1C(=O)O | 0.4 | -2.1 | -3.4 | -1.8 | 0.1 | x | x
C#Cc1ccc([C@@H]2C=C(C(=O)N3CCN(Cc4ccc5c(c4)OCO5)CC3)O[C@H](OCCCCO)C2)cc1 | -1.1 | -0.5 | 12.6 | 7.4 | 1.8 | x | x
Cc1cc2oc3ccc(NCCCn4ccnc4)cc3c(=O)c2cc1C | 2.0 | -8.4 | 12.6 | 35.0* | 2.5 | 1.4 | 20.3*
COc1cc(-c2nc(-c3ccccc3)c(-c3ccc(F)cc3)[nH]2)cc2c1OCO2 | 0.6 | 9.3 | 12.0 | 0.1 | -4.8 | x | x
COc1ccc(C(=O)N/N=C/c2sc3ccccc3c2O)cc1 | x | x | x | x | 23.6 | x | x
Nc1cc(=O)[nH]c(SCC(=O)NNC(=O)c2ccccc2)n1 | 0.2 | -4.8 | -0.9 | 21.6* | 0.7 | -1.3 | 5.4
O=C(c1cc([N+](=O)[O-])ccc1Cl)N1CCN(c2ccc(F)cc2)CC1 | -2.6 | 7.2 | -6.1 | 4.8 | 3.4 | x | x
COc1ccc(Cl)cc1C(=O)NC(=S)Nc1cc(-c2nc3ccccc3[nH]2)ccc1C | 1.6 | -117.4 | -71.5 | 46.7* | -108.0 | -3.6 | 3.2
CN1CCN(C(=O)CCC(=O)NCc2ccc(F)cc2)CC1 | 2.9 | -7.9 | -2.4 | 3.3 | 2.1 | x | x
COc1ccc(C(=O)N/N=C\c2ccc(OC)c(COc3ccccc3Br)c2)c(OC)c1 | 3.6 | -83.5 | -53.9 | 26.1* | -66.5 | 15.6 | 32.0*
CCOc1cc(/C=N/NC(=O)COc2ccc(Cl)cc2)ccc1OS(=O)(=O)c1ccccc1 | 1.2 | -21.4 | -33.1 | 28.4* | -70.2 | 24.0* | 35.3*
Cc1ccc(-n2nc3c(c2NC(=O)CC(C)C)CS(=O)(=O)C3)cc1 | 0.0 | -0.9 | 1.6 | 7.0 | -1.0 | x | x
Cc1nnc(Nc2ccc(C(=O)O)cc2)[nH]c1=O | -1.1 | -0.4 | -2.8 | -1.6 | -1.7 | x | x
CC(=O)CC[C@@H]1CC[C@]2(CCCN(S(=O)(=O)c3ccccc3)C2)O1 | -3.4 | -2.4 | 0.5 | x | x | x | x
